Measurements collected from several papers.
Target: Dual specificity tyrosine-phosphorylation-regulated kinase 3 (DYRK3, Homo sapiens, UniProt O43781)
Read-out: enzyme activity
Action: inhibitor
Sequence (O43781 1-588, as in one of the studies): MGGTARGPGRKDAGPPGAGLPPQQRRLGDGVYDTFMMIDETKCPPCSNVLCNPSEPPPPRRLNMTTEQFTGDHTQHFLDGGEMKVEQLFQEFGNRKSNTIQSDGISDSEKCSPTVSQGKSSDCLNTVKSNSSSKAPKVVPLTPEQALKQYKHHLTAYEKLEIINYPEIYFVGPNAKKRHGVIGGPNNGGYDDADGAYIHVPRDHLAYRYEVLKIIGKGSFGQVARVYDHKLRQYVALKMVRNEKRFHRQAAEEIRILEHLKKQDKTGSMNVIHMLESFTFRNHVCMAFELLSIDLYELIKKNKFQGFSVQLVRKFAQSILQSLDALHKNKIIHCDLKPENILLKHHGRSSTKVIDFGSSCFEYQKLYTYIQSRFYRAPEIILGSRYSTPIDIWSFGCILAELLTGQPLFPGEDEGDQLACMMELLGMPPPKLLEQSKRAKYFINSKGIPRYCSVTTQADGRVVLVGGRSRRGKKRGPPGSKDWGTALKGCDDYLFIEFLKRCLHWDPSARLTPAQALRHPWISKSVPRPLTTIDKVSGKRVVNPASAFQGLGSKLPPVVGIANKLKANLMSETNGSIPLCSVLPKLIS

N#Cc1cccc(Nc2nc3cc(C(=O)O)ccc3c3cncnc23)c1 — remaining activity (radiometric; 1 µM): 15%
CC(C)(O)[C@H]1CC[C@H](Nc2ccc3ncc(-c4cccc(C(F)(F)F)c4)n3n2)CC1 — remaining activity (1 µM): 63.6%
CC(C)(C)C(=O)c1sc(NC2CCCCC2)nc1N — remaining activity (10 µM): 96%
O=C(O)c1ccc2c(c1)nc(Nc1ccc(F)c(Cl)c1)c1ccncc12 — remaining activity (radiometric; 1 µM): 1%
FC(F)c1nc2ccccc2n1-c1nc(N2CCOCC2)nc(N2CCOCC2)n1 — remaining activity (10 µM): 87%
CC(C)(C)c1nc2c(s1)c1nc(N)ncc1c1ccc(NS(=O)(=O)c3c(F)cccc3F)c(F)c12 — remaining activity (radiometric; 1 µM): 83%
Nc1nc(NC2CCCCC2)sc1C(=O)c1ccccc1 — remaining activity (10 µM): 57%
O=C(Nc1cnn(-c2csc(C(=O)NC3COC3)c2)c1)Nc1c(F)cccc1Cl — remaining activity (5 µM): 99.2%
Cn1c(=O)n(-c2ccc(C(C)(C)C#N)cc2)c2c3cc(-c4cnc5ccccc5c4)ccc3ncc21 — remaining activity (10 µM): 56%
O=C(O)c1ccc2c(c1)nc(Nc1ccccc1)c1ncncc12 — remaining activity (radiometric; 1 µM): 22%
Cc1sc(C(=O)NC2COC2)cc1-n1cc(NC(=O)Nc2c(F)cccc2Cl)cn1 — remaining activity (10 µM): 101%
CC(C)(C)c1nc(-c2cccc(NS(=O)(=O)c3c(F)cccc3F)c2F)c(-c2ccnc(N)n2)s1 — remaining activity (radiometric; 1 µM): 91%
O=C(O)c1ccc2c(c1)nc(Nc1ccc3ccccc3c1)c1ncncc12 — remaining activity (radiometric; 1 µM): 0%
COc1cc(Nc2cnc(C#N)c(O[C@H](C)CN(C)C)n2)ncc1-c1cnn(C)c1 — remaining activity (radiometric; 10 µM): 79%
O=C(O)c1ccc2c(c1)nc(Nc1ccccc1Cl)c1ncncc12 — remaining activity (radiometric; 1 µM): 66%
COc1cc(Cl)c(C(=O)N[C@@H](CN[C@H]2CC[C@@H](N)CC2)Cc2ccc(C#N)cc2)cc1-c1ccc(CN[C@H](C)c2ccc(C)cc2)o1 — remaining activity (1 µM): 99%
